# Reference: ChEMBL document CHEMBL1155224, “Discovery of new inhibitors of resistant Streptococcus pneumoniae penicillin binding protein (PBP) 2x by structure-based virtual screening” (J Med Chem, 2009)
# Residue numbers refer to the chain shown, from its start. Calls of active or inactive are those of the source. The rule behind the calls is not given here.
# Key:
# [1] = Inhibition of Streptococcus pneumoniae PBP1B after 60 mins by SDS-PAGE
# Procedure, shortened: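 Test compounds incubated with 0.7 μM PBP1b in 10 mM sodium phosphate pH 7.0 for 60 min at 30 °C. Remaining active enzyme counter-labeled with 10 μM fluorescein-labeled ampicillin for 20 min. Reaction stopped, proteins separated by SDS-PAGE and read by fluorescence imaging with background subtracted.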
# [2] = target: T1, Penicillin-binding protein 2x (Streptococcus pneumoniae serotype 4 (strain ATCC BAA-334 / TIGR4)) (UniProt P14677); assay: Inhibition of penicillin-resistant Streptococcus pneumoniae 5204 PBP2X assessed as residual activity at 200 uM preincubated for 1 hr before addition of substrate (R)-[2-(benzoylamino)propionylsulfanyl]acetic acid
# T1 sequence (whole entry): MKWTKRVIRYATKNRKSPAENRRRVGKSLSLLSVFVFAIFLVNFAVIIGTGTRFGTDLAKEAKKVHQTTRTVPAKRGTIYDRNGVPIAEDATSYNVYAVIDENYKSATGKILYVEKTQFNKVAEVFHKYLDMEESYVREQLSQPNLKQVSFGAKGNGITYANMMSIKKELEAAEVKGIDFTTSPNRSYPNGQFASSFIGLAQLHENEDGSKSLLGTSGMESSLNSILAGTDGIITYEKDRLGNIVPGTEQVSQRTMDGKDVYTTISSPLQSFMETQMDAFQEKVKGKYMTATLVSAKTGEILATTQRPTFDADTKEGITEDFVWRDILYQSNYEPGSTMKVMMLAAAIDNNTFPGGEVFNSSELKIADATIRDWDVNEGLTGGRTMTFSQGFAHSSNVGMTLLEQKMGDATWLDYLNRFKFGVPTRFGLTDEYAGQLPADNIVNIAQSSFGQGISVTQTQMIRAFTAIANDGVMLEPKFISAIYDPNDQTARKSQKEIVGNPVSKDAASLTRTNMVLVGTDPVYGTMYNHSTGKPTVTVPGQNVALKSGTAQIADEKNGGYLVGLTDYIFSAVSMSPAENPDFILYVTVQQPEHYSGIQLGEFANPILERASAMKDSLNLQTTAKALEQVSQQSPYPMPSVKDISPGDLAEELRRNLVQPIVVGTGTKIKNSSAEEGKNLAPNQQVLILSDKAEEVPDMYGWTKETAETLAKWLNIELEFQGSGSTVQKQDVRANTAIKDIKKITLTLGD
# [3] = target: T1, Penicillin-binding protein 2x (Streptococcus pneumoniae serotype 4 (strain ATCC BAA-334 / TIGR4)); assay: Inhibition of penicillin-resistant Streptococcus pneumoniae 5204 PBP2X
# Procedure, shortened: (§1)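 0.6 μM 5204-PBP2x preincubated 4 h at 25 °C with inhibitor in 10 mM sodium phosphate pH 7.0, 70 mM D-alanine, 0.01 mg/mL BSA, 1% DMF, 0.01% Triton X-100. Assays were run in triplicate, and IC50 was fitted from residual activity versus decreasing inhibitor concentrations.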
# [4] = target: T2, Penicillin-binding protein 2X (Streptococcus pneumoniae R6, UniProt P59676); assay: (§2) Inhibition of penicillin-sensitive Streptococcus pneumoniae R6 PBP2X preincubated for 1 hr before addition of substrate (R)-[2-(benzoylamino)propionylsulfanyl]acetic acid
# T2 sequence (P59676 whole entry): T1 sequence (whole entry) with T385M
# Procedure, shortened: (§3)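 Compounds taken from 100 mM DMF stocks (1% DMF final) and preincubated with 0.09 μM R6-PBP2x in 10 mM sodium phosphate pH 7.0 with 0.01 mg/mL BSA, 60 min, 25 °C. Spontaneous hydrolysis without enzyme measured. Triplicates. IC50 fitted from residual activity versus decreasing inhibitor concentration, with 0.01% Triton X-100.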
# [5] = target: Penicillin-binding protein 2x (Streptococcus pneumoniae serotype 4 (strain ATCC BAA-334 / TIGR4), UniProt P14677); assay: (§4) Inhibition of penicillin-resistant Streptococcus pneumoniae 5204 PBP2X preincubated for 4 hrs before addition of substrate (R)-[2-(benzoylamino)propionylsulfanyl]acetic acid; procedure, shortened: as §1
# [6] = tested on: Streptococcus pneumoniae; assay: Antibacterial activity against penicillin-resistant Streptococcus pneumoniae SP328; format: functional
# [7] = tested on: Streptococcus pneumoniae; assay: Antibacterial activity against penicillin-resistant Streptococcus pneumoniae 5259; format: functional
# [8] = target: T3, Penicillin-binding protein 2X (Streptococcus pneumoniae R6) (UniProt P59676); assay: as §2; procedure, shortened: as §3
# T3 sequence (whole entry): T1 sequence (whole entry) with T385M
# [9] = target: T1, Penicillin-binding protein 2x (Streptococcus pneumoniae serotype 4 (strain ATCC BAA-334 / TIGR4)); assay: as §4; procedure, shortened: as §1
# [10] = target: T1, Penicillin-binding protein 2x (Streptococcus pneumoniae serotype 4 (strain ATCC BAA-334 / TIGR4)); assay: Inhibition of penicillin-resistant Streptococcus pneumoniae 5204 PBP2X assessed as residual activity at 100 uM preincubated for 1 hr before addition of substrate (R)-[2-(benzoylamino)propionylsulfanyl]acetic acid
SMILES,IC50 [1],Activity [2] [%],Activity [3],IC50 [4] [µM],IC50 [5] [µM],MIC [6] [µg/mL],MIC [7] [µg/mL],Activity [8],Activity [9],IC50 ([1]; read-out: IC50) [µM],Activity [10] [%]
Cc1ccc(Nc2nnc(CSc3ccc(Cl)cc3)s2)c(S(=O)(=O)O)c1,Not Active,54,Active,> 1000,219,,,,,,
CC1(C)S[C@@H]2[C@H](NC(=O)Cc3ccccc3)C(=O)N2[C@H]1C(=O)O [PENICILLIN G],,,,,,4,0.19,Active,Active,,
O=C(Nc1cccc(C(F)(F)F)c1)Nc1c(Oc2ccc(Cl)c(Cl)c2)ccc(Cl)c1S(=O)(=O)O,,,Active,255,72,,,,,88,50
